Measured values published in ChEMBL document CHEMBL4304792, “Cinnamonitrile Adjuvants Restore Susceptibility to β-Lactams against Methicillin-Resistant Staphylococcus aureus” (ACS Med Chem Lett, 2019).
In brackets after ≈: the same amount, converted by molar mass.

Legend:
Staphylococcus aureus [1] = assay: Antibacterial activity against Staphylococcus aureus USA200-NRS383 measured after 16 to 20 hrs in presence of 2% NaCl by microdilution broth method; assay type: functional
Staphylococcus aureus [2] = assay: Antibacterial activity against Staphylococcus aureus NRS119 measured after 16 to 20 hrs in presence of 2% NaCl by microdilution broth method; assay type: functional
Staphylococcus aureus [3] = assay: Potentiation of oxacillin induced antibacterial activity against Staphylococcus aureus USA100-NRS382 assessed as oxacillin MIC at 16 uM measured after 16 to 20 hrs in presence of 2% NaCl by microdilution broth method (reference value: 64 mg/L); assay type: functional
Staphylococcus aureus [4] = assay: Potentiation of oxacillin induced antibacterial activity against Staphylococcus aureus USA200-NRS383 assessed as oxacillin MIC at 16 uM measured after 16 to 20 hrs in presence of 2% NaCl by microdilution broth method (reference value: 128 mg/L); assay type: functional
HeLa = assay: Cytotoxicity against human HeLa cells by XTT assay; assay type: cell-based
Method in brief: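 HeLa human cervical cancer cells were exposed to the compounds. Viability was read by XTT colorimetric assay, and IC50 was reported in μM and mg·L–1.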

Staphylococcus aureus [5] = assay: Antibacterial activity against Staphylococcus aureus NRS384 measured after 16 to 20 hrs in presence of 2% NaCl by microdilution broth method; assay type: functional
Staphylococcus aureus [6] = assay: Potentiation of oxacillin induced antibacterial activity against Staphylococcus aureus USA200-NRS383 assessed as oxacillin MIC at 8 uM measured after 16 to 20 hrs in presence of 2% NaCl by microdilution broth method (reference value: 128 mg/L); assay type: functional
Staphylococcus aureus [7] = assay: Antibacterial activity against Staphylococcus aureus Mu50 NRS1 measured after 16 to 20 hrs in presence of 2% NaCl by microdilution broth method; assay type: functional
Staphylococcus aureus [8] = assay: Potentiation of oxacillin induced antibacterial activity against Staphylococcus aureus MW2 NRS123 assessed as oxacillin MIC at 8 uM measured after 16 to 20 hrs in presence of 2% NaCl by microdilution broth method (reference value: 16 mg/L); assay type: functional
Staphylococcus aureus [9] = assay: Antibacterial activity against Staphylococcus aureus MW2 NRS123 measured after 16 to 20 hrs in presence of 2% NaCl by microdilution broth method; assay type: functional
Staphylococcus aureus [10] = assay: Potentiation of oxacillin induced antibacterial activity against Staphylococcus aureus Mu50 NRS1 assessed as oxacillin MIC at 16 uM measured after 16 to 20 hrs in presence of 2% NaCl by microdilution broth method (reference value: 256 mg/L); assay type: functional
Staphylococcus aureus [11] = assay: Potentiation of oxacillin induced antibacterial activity against Staphylococcus aureus USA100-NRS382 assessed as oxacillin MIC at 8 uM measured after 16 to 20 hrs in presence of 2% NaCl by microdilution broth method (reference value: 64 mg/L); assay type: functional
Staphylococcus aureus [12] = assay: Potentiation of oxacillin induced antibacterial activity against Staphylococcus aureus NRS119 assessed as oxacillin MIC at 20 uM measured after 16 to 20 hrs in presence of 2% NaCl by microdilution broth method (reference value: 256 mg/L); assay type: functional
Staphylococcus aureus [13] = assay: Potentiation of oxacillin induced antibacterial activity against Staphylococcus aureus NRS384 assessed as oxacillin MIC at 20 uM measured after 16 to 20 hrs in presence of 2% NaCl by microdilution broth method (reference value: 32 mg/L); assay type: functional
Staphylococcus aureus [14] = assay: Potentiation of oxacillin induced antibacterial activity against Staphylococcus aureus NRS119 assessed as oxacillin MIC at 16 uM measured after 16 to 20 hrs in presence of 2% NaCl by microdilution broth method (reference value: 256 mg/L); assay type: functional
Staphylococcus aureus [15] = assay: Antibacterial activity against Staphylococcus aureus NRS70 measured after 16 to 20 hrs in absence of 2% NaCl by microdilution broth method
Staphylococcus aureus [16] = assay: Antibacterial activity against Staphylococcus aureus USA100-NRS382 measured after 16 to 20 hrs in presence of 2% NaCl by microdilution broth method; assay type: functional
Staphylococcus aureus [17] = assay: Potentiation of oxacillin induced antibacterial activity against Staphylococcus aureus MW2 NRS123 assessed as oxacillin MIC at 20 uM measured after 16 to 20 hrs in presence of 2% NaCl by microdilution broth method (reference value: 16 mg/L); assay type: functional
Staphylococcus aureus [18] = assay: Potentiation of oxacillin induced antibacterial activity against methicillin susceptible Staphylococcus aureus NRS77 assessed as reduction in oxacillin MIC at 20 uM measured after 16 to 20 hrs in presence of 2% NaCl by microdilution broth method; assay type: functional
Method in brief: (§1)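 Oxacillin MIC was measured against methicillin-susceptible strains with the adjuvant fixed at 20 μM. Potentiation was expressed as fold reduction of the oxacillin MIC relative to oxacillin alone.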

Staphylococcus aureus [19] = assay: Potentiation of oxacillin induced antibacterial activity against Staphylococcus aureus USA200-NRS383 assessed as oxacillin MIC at 20 uM measured after 16 to 20 hrs in presence of 2% NaCl by microdilution broth method (reference value: 128 mg/L); assay type: functional
Staphylococcus aureus [20] = assay: Potentiation of oxacillin induced antibacterial activity against Staphylococcus aureus MRSA252 assessed as oxacillin MIC at 8 uM measured after 16 to 20 hrs in presence of 2% NaCl by microdilution broth method (reference value: 256 mg/L); assay type: functional
Staphylococcus aureus [21] = assay: Potentiation of oxacillin induced antibacterial activity against Staphylococcus aureus NRS70 assessed as oxacillin MIC at 16 uM measured after 16 to 20 hrs in presence of 2% NaCl by microdilution broth method (reference value: 64 mg/L); assay type: functional
Staphylococcus aureus [22] = assay: Potentiation of oxacillin induced antibacterial activity against Staphylococcus aureus Mu50 NRS1 assessed as oxacillin MIC at 8 uM measured after 16 to 20 hrs in presence of 2% NaCl by microdilution broth method (reference value: 256 mg/L); assay type: functional
Staphylococcus aureus [23] = assay: Potentiation of oxacillin induced antibacterial activity against Staphylococcus aureus USA100-NRS382 assessed as oxacillin MIC at 20 uM measured after 16 to 20 hrs in presence of 2% NaCl by microdilution broth method (reference value: 64 mg/L); assay type: functional
Staphylococcus aureus [24] = assay: Antibacterial activity against Staphylococcus aureus MRSA252 measured after 16 to 20 hrs in presence of 2% NaCl by microdilution broth method; assay type: functional
Staphylococcus aureus [25] = assay: Potentiation of oxacillin induced antibacterial activity against Staphylococcus aureus NRS384 assessed as oxacillin MIC at 8 uM measured after 16 to 20 hrs in presence of 2% NaCl by microdilution broth method (reference value: 32 mg/L); assay type: functional
Staphylococcus aureus [26] = assay: Potentiation of oxacillin induced antibacterial activity against Staphylococcus aureus MRSA252 assessed as oxacillin MIC at 16 uM measured after 16 to 20 hrs in presence of 2% NaCl by microdilution broth method (reference value: 256 mg/L); assay type: functional
Staphylococcus aureus [27] = assay: Potentiation of oxacillin induced antibacterial activity against Staphylococcus aureus MW2 NRS123 assessed as oxacillin MIC at 16 uM measured after 16 to 20 hrs in presence of 2% NaCl by microdilution broth method (reference value: 16 mg/L); assay type: functional
Staphylococcus aureus [28] = assay: Potentiation of oxacillin induced antibacterial activity against methicillin susceptible Staphylococcus aureus NRS72 assessed as reduction in oxacillin MIC at 20 uM measured after 16 to 20 hrs in presence of 2% NaCl by microdilution broth method; assay type: functional; method in brief: as §1

Row | Compound | MIC (Staphylococcus aureus [1]) | MIC (Staphylococcus aureus [2]) | MIC (Staphylococcus aureus [3]) | MIC (Staphylococcus aureus [4]) | IC50 (HeLa) | MIC (Staphylococcus aureus [5]) | MIC (Staphylococcus aureus [6]) | MIC (Staphylococcus aureus [7]) | MIC (Staphylococcus aureus [8]) | MIC (Staphylococcus aureus [9]) | MIC (Staphylococcus aureus [10]) | MIC (Staphylococcus aureus [11]) | MIC (Staphylococcus aureus [12]) | MIC (Staphylococcus aureus [13]) | MIC (Staphylococcus aureus [14]) | MIC (Staphylococcus aureus [15]) | MIC (Staphylococcus aureus [16]) | MIC (Staphylococcus aureus [17]) | fold change (FC) (Staphylococcus aureus [18]) | MIC (Staphylococcus aureus [19]) | also measured
1 | CS(=O)(=O)/C(C#N)=C/c1cc(Cc2ccc(Cl)c(Cl)c2)ccc1F | ≥ 64 µg/mL | 16 µg/mL | 1 µg/mL | ≥ 128 µg/mL | 125 µM | 32 µg/mL | ≥ 128 µg/mL | ≥ 64 µg/mL | 4 µg/mL | ≥ 64 µg/mL | 4 µg/mL | 1 µg/mL | ≤ 0.03 µg/mL | 0.06 µg/mL | 1 µg/mL | 8 µg/mL (≈ 20.8 µM) | ≥ 64 µg/mL | ≤ 0.03 µg/mL | 2 - 10 | ≥ 128 µg/mL | MIC (Staphylococcus aureus [20]): 256 µg/mL; MIC (Staphylococcus aureus [21]): 0.5 µg/mL; MIC (Staphylococcus aureus [22]): 8 µg/mL; MIC (Staphylococcus aureus [23]): 0.25 µg/mL; MIC (Staphylococcus aureus [24]): 32 µg/mL; MIC (Staphylococcus aureus [25]): 2 µg/mL; MIC (Staphylococcus aureus [26]): 256 µg/mL; MIC (Staphylococcus aureus [27]): 0.5 µg/mL; fold change (FC) (Staphylococcus aureus [28]): 2 - 10
2 | CS(=O)(=O)/C(C#N)=C/c1cc(-c2ccc(Cl)c(Cl)c2)ccc1F | 16 µg/mL | 16 µg/mL | 2 µg/mL | ≥ 128 µg/mL | 130 µM | 16 µg/mL | ≥ 128 µg/mL | 16 µg/mL | 1 µg/mL | 16 µg/mL | 16 µg/mL | 4 µg/mL | 0.12 µg/mL | 4 µg/mL | 0.5 µg/mL | 16 µg/mL (≈ 43.2 µM) | 32 µg/mL | 2 µg/mL | 2 - 10 | ≥ 128 µg/mL | MIC (Staphylococcus aureus [20]): 256 µg/mL; MIC (Staphylococcus aureus [21]): 2 µg/mL; MIC (Staphylococcus aureus [22]): 128 µg/mL; MIC (Staphylococcus aureus [23]): 1 µg/mL; MIC (Staphylococcus aureus [24]): 16 µg/mL; MIC (Staphylococcus aureus [25]): 8 µg/mL; MIC (Staphylococcus aureus [26]): 128 µg/mL; MIC (Staphylococcus aureus [27]): 0.5 µg/mL; fold change (FC) (Staphylococcus aureus [28]): 2 - 10
